ChEMBL document CHEMBL3792273, “Synthesis and pharmacological evaluation of mono-arylimidamides as antileishmanial agents” (Bioorg Med Chem Lett, 2016)

Assays:
[1] = Selectivity index, ratio of IC50 for cytotoxic activity against mouse J774 cells to IC50 for antileishmanial activity against Leishmania donovani; format: toxicity, cell-based; conditions: read-out: Ratio IC50
Mus musculus = assay: Toxicity in BALB/c mouse assessed as drug tolerance at 30 mg/kg/day, ip for 5 days; format: organism-based; conditions: in vivo, 120 h
Method in brief: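 Compound was dissolved in water and injected i.p. into healthy, uninfected BALB/c mice at 30 mg/kg/day once daily for 5 consecutive days to assess in vivo tolerability.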

[2] = Selectivity index, ratio of IC50 for cytotoxic activity against mouse J774 cells to IC50 for antileishmanial activity against Leishmania amazonensis amastigotes; format: toxicity, cell-based; conditions: read-out: Ratio IC50
Leishmania amazonensis [3] = assay: Antileishmanial activity against beta-lactamase expressing Leishmania amazonensis amastigotes overnight infected in CD1 mouse macrophages incubated for 72 hrs by nitrocefin dye based assay in presence of posaconazole; format: functional, organism-based
[4] = Drug level in BALB/c mouse liver at 40 mg/kg, po administered as single dose after 24 hrs; format: ADME, organism-based; conditions: read-out: Drug uptake
Method in brief: (§1)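 Mice received a single oral dose of 100 μmol/kg (40 mg/kg). Compound levels in plasma, liver, spleen and kidney were measured at 1, 2 and 24 h post-dose and reported as concentrations. Values are means ± standard errors of triplicate determinations.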

[5] = Drug level in BALB/c mouse spleen at 40 mg/kg, po administered as single dose after 24 hrs; format: ADME, organism-based; conditions: read-out: Drug uptake; method in brief: as §1
[6] = Drug level in BALB/c mouse plasma at 40 mg/kg, po administered as single dose after 1 hr; format: ADME, organism-based; method in brief: as §1
[7] = Drug level in BALB/c mouse liver at 40 mg/kg, po administered as single dose after 1 hr; format: ADME, organism-based; conditions: read-out: Drug uptake; method in brief: as §1
[8] = Drug level in BALB/c mouse spleen at 40 mg/kg, po administered as single dose after 1 hr; format: ADME, organism-based; conditions: read-out: Drug uptake; method in brief: as §1
[9] = Drug level in BALB/c mouse plasma at 40 mg/kg, po administered as single dose after 24 hrs; format: ADME, organism-based; method in brief: as §1
Leishmania amazonensis [10] = assay: Antileishmanial activity against Leishmania amazonensis infected in mouse peritoneal macrophages after 72 hrs using 2 hrs parasite exposed mouse peritoneal macrophages

Row | SMILES | selectivity ratio [1] | Activity (Mus musculus) | selectivity ratio [2] | other results
1 | CS(=O)(=O)O.N=C(Nc1ccc(-c2ccc(-c3ccccc3)o2)c(OC2CCCC2)c1)c1ccccn1 | ≥ 25 | Non-toxic | ≥ 25 | 
2 | CC(C)Oc1cc(NC(=N)c2ccccn2)ccc1-c1ccc(-c2ccccc2)o1.CS(=O)(=O)O | ≥ 25 | Non-toxic | ≥ 25 | IC50 (Leishmania amazonensis [3]): 55 nM; concentration at 24 h [4]: 600 nM; concentration at 24 h [5]: 600 nM; concentration at 1 h [6]: 1900 nM; concentration at 1 h [7]: 12600 nM; concentration at 1 h [8]: 4700 nM; concentration at 24 h [9]: 140 nM
3 | CC(C)Oc1cc(NC(=N)c2ccccn2)ccc1-c1cnc(-c2ccccc2)o1 | 24 |  | 41 | 
4 | COc1ccc(-n2cc(-c3ccc(NC(=N)c4ccccn4)cc3OC(C)C)nn2)cc1 | 10 |  | 5.5 | 
5 | CC[C@@H]([C@H](C)O)n1ncn(-c2ccc(N3CCN(c4ccc(OC[C@@H]5CO[C@@](Cn6cncn6)(c6ccc(F)cc6F)C5)cc4)CC3)cc2)c1=O [POSACONAZOLE] |  |  |  | IC50 (Leishmania amazonensis [10]): 1600 nM
6 | CC(C)Oc1cc(NC(=N)c2ccccn2)ccc1-c1ccc(-c2ccccc2)s1 | 3.1 |  | 3 | 
7 | CC(C)Oc1cc(NC(=N)c2ncccn2)ccc1-c1ccc(-c2ccccc2)o1 | 27 |  | 18 | 
8 | CC(C)Oc1cc(NC(=N)c2ccccn2)ccc1-c1ccc(-c2ccco2)o1.Cl | ≥ 25 | Non-toxic | ≥ 25 | 
